Results: publication PMC6886526 (Journal of structural biology, 2016)
“And” between values parts separate entries of the source, which are not always exact repeats. Identical values can stand only once.

Key:
StAcrR [1] = molecular target: T1, StAcrR (Salmonella enterica subsp. enterica serovar Typhimurium, UniProt Q7CR15); assay: Competition FP assay in the presence of Pf; assay type: binding; details: for IC50: IC50, competition FP, 10 μM StAcrR and 100 nM Pf
StAcrR [2] = molecular target: T1, StAcrR; assay: Fluorescence-based thermal shift; assay type: binding; details: for dose-dependent effect on StAcrR thermal stability: 2.5-100 μM ligand; for FTS rank (Table S1): rank among hits of the SPC2-ECH008 library screen
StAcrR [3] = molecular target: T1, StAcrR; assay: Fluorescence polarization; assay type: binding
EcAcrR-Glu67Ala mutant = details: ref Li et al., 2007, Su et al.; cited from earlier work
human ENO1 = human ENO1 (Homo sapiens, UniProt P06733); assay: FP binding assay with negative control protein; details: ENO1 up to 100 μM
Human enolase 1 (ENO1) = Human enolase 1 (ENO1) (Homo sapiens, UniProt P06733); assay: FTS assay with negative control protein; assay type: binding; details: 10, 25, 50 and 100 μM ligand
How it was run: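 Human enolase 1 was mixed with SYPRO Orange dye in 100 mM HEPES pH 7.5 with 150 mM NaCl. Ligands were dispensed acoustically from a DMSO stock. Plates were scanned from 10 to 80 °C at 1.5 °C min-1 on a real-time PCR instrument, reading fluorescence every 10 s. Stabilisation was judged from the melting temperature shift (ΔTm), background reduction and melting-curve shape.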

Chain of human ENO1 (P06733 whole entry): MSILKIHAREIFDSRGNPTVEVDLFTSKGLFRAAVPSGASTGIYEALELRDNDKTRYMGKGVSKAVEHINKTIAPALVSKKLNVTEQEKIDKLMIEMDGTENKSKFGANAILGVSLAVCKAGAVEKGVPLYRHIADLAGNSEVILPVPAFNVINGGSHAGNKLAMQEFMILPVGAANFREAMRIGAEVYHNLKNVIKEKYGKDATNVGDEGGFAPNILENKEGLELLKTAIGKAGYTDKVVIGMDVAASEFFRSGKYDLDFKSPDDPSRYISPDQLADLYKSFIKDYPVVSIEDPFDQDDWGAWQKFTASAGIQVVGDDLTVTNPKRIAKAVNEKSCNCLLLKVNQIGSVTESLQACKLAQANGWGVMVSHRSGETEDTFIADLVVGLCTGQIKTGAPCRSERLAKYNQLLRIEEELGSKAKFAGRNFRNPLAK
Chain of Human enolase 1 (ENO1) (P06733 whole entry): as above

Structure (SMILES) | IC50 (StAcrR [1]) | dose-dependent effect on StAcrR thermal stability (StAcrR [2]) | FTS rank (Table S1) (StAcrR [2]) | also measured
C[C@]12CC[C@@H]3c4ccc(O)cc4C[C@@H](CCCCCCCCC[S+]([O-])CCCC(F)(F)C(F)(F)F)[C@H]3[C@@H]1CC[C@@H]2O (stereo partly shown) [Fulvestrant, fulvestrant] | 40.1 µM | Apparent increase in the StAcrR thermal stability at very low concentrations | 1 | –
O=C(NC(=O)c1c(F)cccc1F)Nc1ccc(Cl)cc1 [Diflubenzuron, diflubenzuron] | – | – | – | competition with Pf for binding (StAcrR [1]; negative control ligand): did not compete
CC/N=c1\cc2oc3cc(NCC)c(C)cc3c(-c3ccccc3C(=O)OCC)c-2cc1C [R6G, rhodamine 6G] | – | – | – | Kd (StAcrR [3]): 43.7 ± 1.3 µM; binding by the Glu67Ala mutant of EcAcrR (EcAcrR-Glu67Ala mutant): abolishment of the binding
CC[n+]1c(-c2ccccc2)c2cc(N)ccc2c2ccc(N)cc21 [Et, ethidium] | – | – | – | Kd (StAcrR [3]): 67.3 ± 4.6 µM; binding by the Glu67Ala mutant of EcAcrR (EcAcrR-Glu67Ala mutant): abolishment of the binding
COC1=C(OC)C(=O)C(CCCCCCCCCCO)=C(C)C1=O [Idebenone, idebenone] | 2.8 µM | required higher concentrations | 2 | –
CC(C)c1nc(CN(C)C(=O)N[C@H](C(=O)N[C@@H](Cc2ccccc2)C[C@H](O)[C@H](Cc2ccccc2)NC(=O)OCc2cncs2)C(C)C)cs1 [Ritonavir, ritonavir] | – | Apparent increase in the StAcrR thermal stability at very low concentrations | 4 | –
C[C@]12CC[C@@H]3c4ccc(OC(=O)N(CCCl)CCCl)cc4CC[C@H]3[C@@H]1CC[C@@H]2O [Estramustine, estramustine] | ~18 µM and 18 µM | Apparent increase in the StAcrR thermal stability at very low concentrations | 5 | –
CSc1nc2cc(Cl)c(Oc3cccc(Cl)c3Cl)cc2[nH]1 [Triclabendazole, triclabendazole] | 25.7 µM | required higher concentrations | 3 | –
C[C@]12CC[C@H](O)CC1=CC[C@@H]1[C@@H]2CC[C@]2(C)C(=O)CC[C@@H]12 [Prasterone, prasterone] | 5.4 µM | required higher concentrations | 6 | FTS rank (Table S1) (StAcrR [2]; listed as prasterone): 9
Nc1ccc2cc3ccc(N)cc3nc2c1 [Pf, proflavine] | – | – | – | FP increase with human ENO1 (human ENO1): No FP increase; Kd (StAcrR [3]): 3.9 ± 0.1 µM; affinity to StAcrR relative to Et and R6G (StAcrR [3]; ratio of FP Kd values): over 10 fold; binding by the Glu67Ala mutant of EcAcrR (EcAcrR-Glu67Ala mutant): abolishment of the binding
Cc1cc(N)c2ccccc2[n+]1CCCCCCCCCC[n+]1c(C)cc(N)c2ccccc21 [Dequalinium chloride, dequalinium] | 22.5 µM | – | 14 | effect on thermal stability of human enolase 1 (Human enolase 1 (ENO1)): no effect; change of Tm of StAcrR (StAcrR [2]; below 10 μM ligand): did not notably change
